MEX-5 binding: MEX-5 zinc finger RNA-binding disruptors – biochemical, C. elegans, fluorescence polarization, MLPCN library, primary screen | Zinc finger protein mex-5 (Caenorhabditis elegans), Q9XUB2 | MEX-5/FITC-TCR2 RNA binding; active compounds read low | activity score (negative = inhibition of binding), % at 10 µM | 300,000 tested, 0.38% active | AID 1832, 2009;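 active means inhibition past about -25% in most replicates, and total fluorescence under double the plate's negative control median, limit read from the data; inconclusive means replicates evenly split on the limit, or fluorescence at least double controls; inactive means too little inhibition in most replicates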;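 further: 0% = DMSO and -100% = 5 µM competing unlabeled TCR2 RNA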
Target sequence (Q9XUB2 whole entry, looked up): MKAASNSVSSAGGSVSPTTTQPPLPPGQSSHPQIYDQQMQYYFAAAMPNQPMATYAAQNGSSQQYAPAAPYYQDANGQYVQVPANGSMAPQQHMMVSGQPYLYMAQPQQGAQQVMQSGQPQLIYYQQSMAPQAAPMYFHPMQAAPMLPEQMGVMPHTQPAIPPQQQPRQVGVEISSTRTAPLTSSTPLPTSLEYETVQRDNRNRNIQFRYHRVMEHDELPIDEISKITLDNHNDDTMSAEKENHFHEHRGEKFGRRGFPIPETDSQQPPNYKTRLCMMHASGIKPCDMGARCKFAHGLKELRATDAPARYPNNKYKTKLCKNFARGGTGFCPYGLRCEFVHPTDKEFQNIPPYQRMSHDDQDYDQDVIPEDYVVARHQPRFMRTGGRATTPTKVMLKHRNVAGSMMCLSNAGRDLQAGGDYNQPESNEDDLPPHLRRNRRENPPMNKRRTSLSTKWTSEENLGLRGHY
C-LANA FP: inhibitors of KSHV C-LANA binding to DNA, primary screen, biochemical, fluorescence polarization, FAM-LBS DNA, MBP-C-LANA, single point; AID 504423, 2011; Kaposi's sarcoma herpesvirus LANA C-terminal domain (residues 932-1162) DNA binding; inhibition, % at 9 µM; 340,000 tested, 0.078% active;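 active means highest replicate inhibition at or above 60% at 9 µM, even if other replicates fall short; inactive means all replicates below 60% inhibition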;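 further: 0% = neutral control wells and 100% = 4 µM acridine orange control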
Keap1-Nrf2 PPI: Keap1-Nrf2 protein-protein interaction inhibitors, primary screen, biochemical, fluorescence polarization, single point; Kelch-like ECH-associated protein 1 (Homo sapiens), Q14145; Keap1 Kelch-Nrf2 peptide fluorescence polarization, 1536-well; inhibition, % at 9.4 µM; 340,000 tested, 0.15% active; in the data active means inhibition above about 12%; inconclusive means no clear call, values can overlap the other calls; inactive means below about 7.3%;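 further: human Keap1 Kelch domain with fluorescein labeled Nrf2 9mer peptide probe; 0% = neutral control wells and 100% = peptide positive control; higher means more block of Keap1 binding to Nrf2 peptide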
EBV gp42 block: Epstein-Barr virus gp42 inhibitors, primary screen, biochemical, uHTS, fluorescence polarization; Fluorescence polarization binding assay, mP read-out; inhibition, % (tested at 21.74 µM); 220,000 tested, 0.42% active; AID 1085, 2008; in the data active means inhibition above about 50%
Target sequence (Q1HVG2 whole entry, looked up): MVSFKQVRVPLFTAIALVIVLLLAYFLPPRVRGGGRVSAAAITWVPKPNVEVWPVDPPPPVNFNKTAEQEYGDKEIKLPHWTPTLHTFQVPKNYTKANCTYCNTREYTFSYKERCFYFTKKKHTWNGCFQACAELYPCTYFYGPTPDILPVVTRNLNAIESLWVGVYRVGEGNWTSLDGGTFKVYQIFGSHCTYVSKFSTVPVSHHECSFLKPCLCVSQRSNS
GRK2 inh: compounds blocking aptamer binding on GRK2 – biochemical, human GRK2, bead flow cytometry, HTS, primary screen; Beta-adrenergic receptor kinase 1 (Homo sapiens), P25098; FAM-aptamer displacement from GRK2; 330,000 tested, 0.59% active; inhibition of aptamer binding, % at 10 µM;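 active means inhibition of aptamer binding above 40%, roughly 3 SD of noise, on plates passing a quality check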;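 further: median bead fluorescence of bound FAM aptamer so fluorescent compounds give negative values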
T cell HTS: modulators of CD8 T cell-vesicle binding, primary screen, mouse 2C CD8+ T cells, flow cytometry. 2C CD8+ T cell-vesicle binding; active compounds read low. response (vesicle binding), % at 7 µM. 330,000 tested, 0.068% active;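 active means response, share of CD8 T cells binding vesicles, and their 90th percentile fluorescence all below set limits, cut at about 80% in these data, passing the limit was not always enough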;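 further: values below 100% mean blocked vesicle binding to the CD8+ T cells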
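Material: murine 2C transgenic CD8+ T lymphocytes / Also added: QL9-peptide-loaded Drosophila micro-vesicles bearing Ld, ICAM-1 and B7-1 / Schedule: binding step 1.5 h, 37 °C, antibody labelling 20 min, ice / Signal: flow cytometry, PE anti-B7-1 (FL2) versus Alexa647 anti-CD8 (FL8), PFA-fixed / Evaluation: percent CD8+ FL2 mean versus row control / Benchmarks: naked versus QL9-loaded vesicles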
GRK2 CP1: GRK2 aptamer-displacing inhibitors, retest, confirmation, biochemical, cherry pick 1, bead flow cytometry; shares compounds with GRK2 inh; bead-bound GRK2, FAM-aptamer displacement; aptamer displacement, % at 10 µM; 2,000 tested, 4% active;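 active means aptamer displacement above 40%, near three times the noise of non-fluorescent compounds, on plates passing quality checks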;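 further: negative values mostly reflect intrinsic compound fluorescence rather than true enhancement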
FAM quench CP1: counter-screen for GRK2 aptamer inhibitors: fluorescent aptamer quenchers; shares compounds with GRK2 inh; Carboxyfluorescein RNA aptamer on beads, flow cytometry quenching; active compounds read low; fluorescence response (% of DMSO), % at 10 µM; 2,000 tested, under 10 active; AID 504580;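 active means compounds that quench the bead-bound fluorescent RNA probe, cutting fluorescence to under half of the solvent control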;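 further: counterscreen run without GRK2 so only probe quenching by compound is measured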
GRK2 CP2: GRK2 aptamer-displacing inhibitors, hit retest, confirmation, biochemical, cherry pick 2, bead flow cytometry; shares compounds with GRK2 inh; bead-bound GRK2, FAM-aptamer displacement; inhibition of aptamer binding, % at 10 µM; 360 tested, under 10 active; AID 504782, 2011;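 active means inhibition of aptamer binding above 40%, about triple the noise seen with nonglowing compounds, on plates passing quality control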;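 further: negative values mostly come from compounds that fluoresce themselves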
FAM quench SP: aptamer fluorescence quenching in GRK2 counter-screen; shares compounds with GRK2 inh; carboxyfluorescein RNA aptamer beads, flow cytometry quenching; active compounds read low; fluorescence response vs DMSO, % at 10 µM; 360 tested, under 10 active; AID 588494;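 active means response vs DMSO under 50%, meaning signal dropped by over half, treated as fluorescence quencher; inconclusive means no clear call, values can overlap the other calls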;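 further: labelled aptamer on streptavidin beads without GRK2 as a quench counter-screen; 100% = bead fluorescence of DMSO wells and lower means quenching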
Active calls of the source: *; i = inactive; ? = inconclusive; . = not tested or not shown. Compounds with a hit are over-represented: about 1.3% of the library has one in this group of screens.

SMILES | MEX-5 binding | C-LANA FP | Keap1-Nrf2 PPI | EBV gp42 block | GRK2 inh | T cell HTS | GRK2 CP1 | FAM quench CP1 | others
Cc1ccc(CNC(=O)c2ccc(N3CCc4ccccc43)c([N+](=O)[O-])c2)cc1 | 1 | 0 | -2 | -3 | 3 | 149 | 0 | 98
Cc1ccc(S(=O)(=O)NCCCCCC(=O)NC(C)(C)CO)cc1 | 0 | 0 | -1 | -3 | 1 | 258 | . | .
NNc1ncnc2sc3c(c12)CCC3 | 1 | -1 | -1 | -12 | 2 | 552 | . | .
CC1CN(C(=O)c2cccc(S(=O)(=O)N3CCN(c4ccc(F)cc4)CC3)c2)CC(C)O1 (stereo unspecified) | -4 | -1 | -5 | . | 6 | 120 | . | .
Cc1ccccc1C(=O)Nc1cccc(-c2ccc(N3CCOCC3)nn2)c1 | 3 | 1 | -6 | . | 1 | 162 | -3 | 96
CCOC(=O)CN1C(=O)SC(Nc2ccc(C)cc2)C1=O (stereo unspecified) | -1 | -2 | -1 | -3 | 23 | 415 | . | .
O=C(NCC(c1ccc(F)cc1)N1CCOCC1)c1ccccc1F (stereo unspecified) | 0 | -8 | 1 | -2 | 1 | 417 | . | .
CCN(CC)C(=O)Cn1cc(S(=O)(=O)CC(=O)Nc2cc(OC)ccc2OC)c2ccccc21 | 1 | 0 | -4 | . | 71* | 297 | . | . | GRK2 CP2=-24;FAM quench SP=99
Cc1cc(C(=O)CN2C(=O)NC3(CCCc4sccc43)C2=O)c(C)n1-c1ccccc1 (stereo unspecified) | 0 | 2 | -1 | -3 | 1 | 187 | . | .
CN(CC(=O)Nc1cccc(F)c1)C(=O)CCc1nc2sc3c(c2c(=O)[nH]1)CCCC3 | 1 | 2 | -8 | . | 11 | 49 | 1 | 98
O=C(CCCc1nc2ccccc2s1)N1CCN(c2ccccc2F)CC1 | 2 | -2 | 1 | -5 | 0 | 88 | . | .
Cc1cc(C(=O)NC2CCCc3c2cnn3-c2ccccc2F)nc(C)n1 (stereo unspecified) | 0 | -1 | 3 | . | 3 | 218 | . | .
COc1cccc(CC2(CO)CCCN(Cc3cn[nH]c3-c3ccccc3)C2)c1 (stereo unspecified) | 3 | 1 | -1 | -6 | 99* | 212 | -3 | 102
Cc1nc2ccccc2c2oc(C(=O)Nc3ccc(C(C)C)cc3)cc12 | 1 | 0 | 5 | -12 | 0 | 182 | . | .
CCCN(CCC)CCCNC(=O)c1ccc(CS(=O)(=O)c2c(Cl)cccc2Cl)o1 | 0 | 0 | -5 | . | 48* | 166 | . | . | GRK2 CP2=-14;FAM quench SP=99
CCOC(=O)c1ccc2c(c1)C1C=CCC1C(C(=O)OCC)N2 (stereo unspecified) | -1 | 1 | 4 | . | 0 | 225 | . | .
CN(CC(=O)Nc1cccc(F)c1)C(=O)c1ccc(N2C(=O)c3ccccc3C2=O)cc1 | . | -2 | 1 | . | 0 | 484 | -5 | 104
O=C(COC(=O)/C=C/c1ccccc1)NCc1ccc2c(c1)OCO2 | . | 0 | -2 | . | 0 | 406 | . | .
CC(C)CN(C(=O)COC(=O)c1cncc(Br)c1)c1c(N)n(Cc2ccccc2)c(=O)[nH]c1=O | 3 | 1 | 0 | . | 10 | 237 | . | .
C#CCOCCOCCOCCNc1nc(N2CCOCC2)nc(N2CCN(C(=O)[C@H](CO)n3cc([C@@H](N)C(C)C)nn3)CC2)n1 | . | 9 | -2 | . | 74* | 363 | . | . | GRK2 CP2=-19;FAM quench SP=100
NC(=O)c1ccc(NC(=O)COC(=O)c2cc3c(s2)CCC3)cc1 | . | 0 | 6 | . | 52* | 512 | 25 | 101
O=C(COC(=O)C1CC2CCCC(C1)C2=O)Nc1nc(-c2ccc(F)c(F)c2)cs1 (stereo unspecified) | -3 | -2 | -3 | . | 3 | 213 | . | .
O=C(c1ccc(F)cc1F)N1CCN(c2ncccn2)CC1 | -2 | 0 | -5 | -13 | 4 | 194 | . | .
O=C(Nc1cccc(Cl)c1)OCCOC(=O)Nc1cccc(Cl)c1 | . | 3 | -1 | . | . | . | . | .
O=C(COC(=O)c1ccc(F)c(S(=O)(=O)N2CCOCC2)c1)NCCc1ccccc1 | 1 | 2 | -3 | . | 0 | 356 | . | .
SMILES | MEX-5 binding | C-LANA FP | Keap1-Nrf2 PPI | EBV gp42 block | GRK2 inh | T cell HTS | GRK2 CP1 | FAM quench CP1 | others
CN(C)CCNc1ccc2nnn3c4ccc(O)cc4c(=O)c1c23 | . | -20 | -3 | . | . | . | . | .
COC(=O)COc1ccc2c(-c3ccc(OC)cc3)cc(=O)oc2c1 | 3 | -1 | -2 | 3 | 0 | 283 | . | .
CN(C)c1ccc(CNC(=O)CCS(=O)(=O)c2ccc3c(c2)n(C)c(=O)c(=O)n3C)cc1 | -3 | 0 | -5 | . | 60* | i | 19 | 98 | GRK2 CP2=32;FAM quench SP=101
O=C(N/N=C/c1ccc(Br)s1)c1ccc([N+](=O)[O-])cc1 | -2 | 2 | 4 | 10 | 78* | 519 | -26 | 99
COc1ccc(/C=C\C(=O)NCc2ccc3c(c2)cc(C)n3C)cc1OC | 0 | 0 | -3 | -11 | 4 | 474 | . | .
CN1c2ccccc2N(C)C1c1c(O)ccc2ccccc12 | 0 | 0 | -6 | -3 | 0 | 410 | . | .
C=CCC1(CC=C)CCCN1C(=O)C1CCC(=O)N(CCc2ccc(OC)cc2)C1 (stereo unspecified) | 0 | -1 | -6 | . | 0 | 269 | . | .
Cn1ccnc1C(OC(=O)c1ccc(Cl)cc1)C(F)(F)F (stereo unspecified) | -3 | 0 | -2 | . | 0 | 246 | . | .
O=C(NCc1ccccc1Cl)C1CCN(S(=O)(=O)c2cccs2)CC1 | 1 | 3 | -5 | . | 2 | 209 | . | .
CS(=O)(=O)c1ccc(C(=O)CN2C(=O)NC3(CCCc4ccccc43)C2=O)cc1 (stereo unspecified) | . | 6 | 2 | . | 1 | 313 | . | .
CCOC(=O)N1CCN(C(=O)COC(=O)Cc2ccc(OC)cc2)CC1 | 0 | -2 | -2 | . | 0 | 460 | . | .
CC(C)(C)n1cnc2cc(NCc3ccc(Br)cc3)ccc21 | 1 | 0 | 3 | . | 0 | 192 | -5 | 96
CC(Oc1ccc2c3c(c(=O)oc2c1)CCCC3)C(=O)NCc1ccncc1 (stereo unspecified) | -2 | 3 | -1 | . | 0 | 114 | . | .
CC(C)CCNC(=O)C1CC(=O)N(C2CCCC2)C1 (stereo unspecified) | 2 | -1 | 0 | -23 | 0 | 430 | . | .

Compound activity deposited in PubChem by several laboratories.
